Measured values pooled from the literature.
Compare with care: the assays were run in different laboratories.
Target: Tyrosine-protein kinase SYK (SYK, Homo sapiens, UniProt P43405)

| Structure (SMILES) | assay | conditions | quantity | result |
| --- | --- | --- | --- | --- |
| CC(C)CC(=O)N1CCc2nc(-c3ccc(Br)cc3)nc(N(C)Cc3ccccc3)c2C1 | cell-free assay, competition with immobilised ligand | 0.1 µM | remaining binding | 100% |
| CN(C)C1CCN(CC#Cc2nn(C3CCCC3)c3nc(NCc4ccccc4)ncc23)C1 (stereo not shown) | enzyme activity, inhibitor, FRET | 10 µM | inhibition | -1% |
| CC(C)(C)c1nc2c(s1)c1nc(N)ncc1c1ccc(NS(=O)(=O)c3c(F)cccc3F)c(F)c12 | enzyme activity, inhibitor, radiometric | 1 µM | remaining activity | 95% |
| CNc1cccc2cc(C(=O)Nc3ccc(C(=O)O)cc3)c(=O)[nH]c12 | enzyme activity, inhibitor | 10 µM | inhibition | 4% |
| CCCS(=O)(=O)Nc1ccc(F)c(C(=O)c2c[nH]c3ncc(-c4ccc(Cl)cc4)cc23)c1F | enzyme activity, inhibitor | 1 µM | inhibition | < 10% |
| COc1cc(Nc2cnc(C#N)c(O[C@H](C)CN(C)C)n2)ncc1-c1cnn(C)c1 | enzyme activity, inhibitor, radiometric | 1 µM | remaining activity | 93% |
| Cn1c(=O)n(-c2ccc(C(C)(C)C#N)cc2)c2c3cc(-c4cnc5ccccc5c4)ccc3ncc21 | enzyme activity, inhibitor | 10 µM | remaining activity | 72% |
| Nc1ncnc2occ(-c3ccc(NC(=O)Nc4cc(C(F)(F)F)ccc4F)cc3)c12 | cell-free assay, inhibitor | 20 µM | remaining signal | 2.4% |
| Cc1nc(Cc2cccc(C(F)(F)F)c2)sc1-c1ccc(C(N)=O)nc1 | cell-free assay, competition with immobilised ligand | 1 µM | remaining binding | 100% |
| CC/C(=N\NC(=O)NCc1cccc(O)c1)c1ccc(O)c(C)c1O | enzyme activity, inhibitor | 0.1 µM | inhibition | 3.3% |
| Cc1ccc(C(=O)Nc2ccc(CN3CCN(C)CC3)c(C(F)(F)F)c2)cc1C#Cc1cnc2cccnn12 | enzyme activity, inhibitor | 23.5 nM | remaining activity | 99% |
| CN(c1ncccc1CNc1nc(Nc2ccc3c(c2)CC(=O)N3)ncc1C(F)(F)F)S(C)(=O)=O | enzyme activity, inhibitor | 1 µM | inhibition | 91.7% |
| COc1cc2ncnc(Nc3ccc(Oc4ccccc4)cc3C)c2cc1OC | enzyme activity, inhibitor | 1 µM | inhibition | 1% |
| Cc1ccc(Nc2nccc(N(C)c3ccc4c(C)n(C)nc4c3)n2)cc1S(N)(=O)=O | enzyme activity, inhibitor | 0.3 µM | inhibition | 21% |
| Cc1c(C(=O)O)cc(-c2ccc(C3CCNCC3)cc2)c2ccc(-c3ccc(C(F)(F)F)cc3)cc12 | cell-free assay, competition with immobilised ligand | 1 µM | remaining binding | 100% |
| Cc1cnc(NC2CCOCC2)nc1-n1cnc(C(=O)NC(CN)c2cc(F)cc(Cl)c2)c1 (stereo not shown) | enzyme activity, inhibitor, radiometric | 1 µM | remaining activity | 94% |

| Structure (SMILES) | assay | conditions | quantity | result |
| --- | --- | --- | --- | --- |
| O=C(CSc1nc2nccnc2c(=O)n1CCc1ccccc1)Nc1nccs1 | enzyme activity, inhibitor | 10 µM | inhibition | 7% |
| FC(F)(F)Oc1cccc(-c2cnc3ccc(-c4ccncc4)nn23)c1 | enzyme activity, inhibitor, radiometric | 1 µM | activity vs control | 72% |
| CC(C)(C)C(=O)c1sc(NC2CCCCC2)nc1N | enzyme activity, inhibitor | 10 µM | remaining activity | 111% |
| CN(c1ccnc(CNc2nc(Nc3ccc4c(c3)CC(=O)N4)ncc2C(F)(F)F)n1)S(C)(=O)=O | cell-free assay, competition with immobilised ligand | 1 µM | remaining binding | 5.7% |
| Cc1sc(C(=O)NC2COC2)cc1-n1cc(NC(=O)Nc2c(F)cccc2Cl)cn1 | enzyme activity, inhibitor | 10 µM | remaining activity | 88.5% |
| CCS(=O)(=O)c1cc2cc(C[C@](O)(CC(C)(C)c3ccc(F)cc3C(N)=O)C(F)(F)F)[nH]c2cn1 | cell-free assay, competition with immobilised ligand | 1 µM | remaining binding | 100% |
| O=C1NC(=O)c2cc(Nc3ccc(F)cc3)c(Nc3ccc(F)cc3)cc21 | cell-free assay | 0.5 µM | remaining signal | 98.8% |
| COc1cc(/C=C/C(=O)CC(=O)/C=C/c2ccc(O)c(OC)c2)ccc1O | enzyme activity, inhibitor | 1 µM | activity vs control | 92% |
| COc1ccc(COc2ccc(Cc3cnc(N)nc3N)cc2OC)cc1 | cell-free assay | 0.5 µM | remaining signal | 89% |
| Nc1cnc(N2CCc3cc(S(=O)(=O)Nc4c(F)cc(Cl)cc4F)cc(N4CCCC4=O)c32)nc1 | cell-free assay, competition with immobilised ligand | 1 µM | remaining binding | 100% |
| CNC(=O)c1cc(Oc2ccc(NC(=O)Nc3ccc(Cl)c(C(F)(F)F)c3)cc2)ccn1 | enzyme activity, inhibitor | 0.3 µM | inhibition | 3% |
| O=C(O)[C@H]1[C@H](Cn2nnc3ccccc3c2=O)CC[C@@H]1C(=O)c1ccc(OCCC2CCOCC2)cc1 | cell-free assay, competition with immobilised ligand | 1 µM | remaining binding | 76% |
| Oc1cccc(-c2nc(N3CCOCC3)c3oc4ncccc4c3n2)c1 | enzyme activity, inhibitor | 10 µM | remaining activity | 69% |
| CS(=O)(=O)N1CCCC(NC(=O)[C@H](CCC2CCCCC2)NC(=O)c2ccc(CNc3ncnc4c3nnn4-c3ccccc3)cc2)C1 (stereo partly shown) | cell-free assay, competition with immobilised ligand | 0.1 µM | remaining binding | 88% |
| O=C1Nc2ccc(Cl)cc2C1=Cc1cc(Cl)c(O)c(Cl)c1 | cell-free assay | 0.5 µM | remaining signal | 93.3% |
